Assays:
Assay type in all cases: cell-based
[1] = system: PC-3 prostate cancer cells; test: MTT cell viability assay, PC-3; conditions: Homo sapiens, 24 h, read-out: IC50, Prostate carcinoma (PC-3)
In short: (§1)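 Cells grown in RPMI 1640 with 10% FBS, penicillin and streptomycin at 37°C, 5% CO2. DMSO stocks were 10.0 mM. Seeded in triplicate at 1.0×10^4 cells/well; after 24 h, dosed 5.0–50.0 μM for 24 h. MTT (5.0 mg/mL) was added for 2 h at 37°C in the dark, formazan dissolved in DMSO, A579 read against 650 nm. IC50 reported as mean ± SEM, n=3. Not assigned if viability stayed above 50% at 50 μM.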

[2] = system: MDA-MB-231 breast cancer cells; test: MTT cell viability assay, MDA-MB-231; conditions: Homo sapiens; for IC20: MDA-MB-231, read-out: IC20 (20% inhibitory concentration) on MDA-MB-231 cell line
In short: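 MDA-MB-231 cells (ATCC) grown in RPMI 1640 with 10% FBS, penicillin/streptomycin, 37°C, 5% CO2. Seeded in triplicate at 1.0×10^4 cells/well, then after 24 h exposed to 5.0–50.0 μM test compound (10.0 mM DMSO stock) for 24 h. MTT (5.0 mg/mL) was added for 2 h at 37°C in the dark, formazan dissolved in DMSO, and absorbance read at 579 nm (reference 650 nm). Mean ± SEM, n=3.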

[3] = system: human mammary epithelial cells (HMECs); test: MTT cell viability assay, HMEC normal control; conditions: 24 h, read-out: IC50, HMECs (normal cells)
In short: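 Normal human mammary epithelial cells kept in mammary epithelial growth medium at 37°C, 5% CO2. Test compound was applied for 24 h over 5.0–50.0 μM (10.0 mM DMSO stocks), and viability was measured by MTT: 2 h in the dark at 37°C, DMSO solubilisation, read at 579/650 nm. Mean ± SEM of n=3; no IC50 assigned if viability stayed above 50% at 50 μM.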

[4] = system: HSC-4 oral squamous cancer cells; test: MTT cell viability assay, HSC-4; conditions: Homo sapiens, HSC-4, 24 h, read-out: IC50, Oral squamous carcinoma (HSC-4)
In short: (§2)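 Cultured in DMEM with 10% FBS, penicillin/streptomycin, 37°C, 5% CO2. Cells plated in triplicate at 1.0×10^4/well. After 24 h, test compound was added at 5.0–50.0 μM (from 10.0 mM DMSO stocks) for 24 h. MTT reduction ran 2 h at 37°C in the dark, formazan was dissolved in DMSO, absorbance 579 nm (reference 650 nm). IC50 given as mean ± SEM (n=3), not assigned when viability remained >50% at 50 μM.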

[5] = system: EJ-28 urinary bladder cancer cells; test: MTT cell viability assay, EJ-28; conditions: Homo sapiens, EJ-28, 24 h, read-out: IC50, Bladder carcinoma (EJ-28)
In short: as §1

[6] = system: RT-112 urinary bladder cancer cells; test: MTT cell viability assay, RT-112; conditions: Homo sapiens, RT-112, 24 h, read-out: IC50, Bladder carcinoma (RT-112)
In short: as §1

[7] = system: MCF-7 breast cancer cells; test: MTT cell viability assay, MCF-7; conditions: Homo sapiens, MCF7, 24 h, read-out: IC50, Breast adenocarcinoma (MCF-7)
In short: as §1

[8] = system: HepG2 liver cancer cells; test: MTT cell viability assay, HepG2; conditions: Homo sapiens, HepG2, 24 h, read-out: IC50, Hepatocyte carcinoma (HepG2)
In short: as §2

Structure (SMILES)	IC50 [1] [µM]	IC50 ([2]; MDA-MB-231, 24 h, read-out: IC50, Breast adenocarcinoma (MDA-MB-231)) [µM]	IC20 [2] [µM]	IC50 [3] [µM]	IC50 [4] [µM]	IC50 [5] [µM]	IC50 [6] [µM]	IC50 [7] [µM]	IC50 [8] [µM]
C=CCc1ccc(OC)cc1 [compound 5, 4-allyl anisole]	> 50	> 50	32	> 50	> 50	> 50	> 50	> 50	> 50
C=CCc1cc(OC)c(O)c(OC)c1 [compound 2, 4-Allyl-2,6-dimethoxyphenol]	> 50	–	48	> 50	> 50	> 50	> 50	> 50	> 50
